Experimental data as given in PMC9306536 (Clinical Pharmacology in Drug Development, 2022).
Where two headings read alike, the source gives them in different places.

Columns and labels:
[1] = cited from earlier work
[2] = cited from earlier work; remark: listed apart in the source
[3] = cited from earlier work; remark: listed apart in the source
[4] = cited from earlier work; remark: listed apart in the source
[5] = cited from earlier work; remark: listed apart in the source
[6] = cited from earlier work; remark: listed apart in the source
[7] = fed state (high-fat and high-calorie diet); ref data on file; cited from earlier work
[8] = Hyperphosphatemia in patients of the population PK dataset; type: in vivo, human
Method in brief: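 Pooled patients from three open-label trials on once-daily oral dosing: phase 1/2 advanced malignancies (1–20 mg escalation, 9 or 13.5 mg expansion; monotherapy or combination; 2-weeks-on/1-week-off or continuous, 21-day cycles; N = 157); Japanese phase 1 (9 or 13.5 mg, intermittent; N = 25); phase 2 cholangiocarcinoma (13.5 mg, 2-weeks-on/1-week-off; N = 136). Hyperphosphatemia scored after treatment.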

[9] = Population PK analysis of pemigatinib in patients with advanced malignancies; type: in vivo, human
Method in brief: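 Sampling was rich in phase 1 and sparse in phase 2. Values <1 nM (LLOQ) were excluded. Log-transformed data were fitted with 1-/2-compartment models with first-order absorption and linear elimination. Covariates were GAM-screened, then added and removed stepwise in NONMEM. 95% CIs came from a 500-run bootstrap, with VPC.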

[10] = cited from earlier work; remark: listed apart in the source
[11] = cited from earlier work; remark: listed apart in the source
[12] = final model covariate coefficient
[13] = final model covariate power term
[14] = final population PK model, Table 4

SMILES: CCN1C(=O)N(c2c(F)c(OC)cc(OC)c2F)Cc2cnc3[nH]c(CN4CCOCC4)cc3c21 [pemigatinib, Pemigatinib]
- DDI with a weak CYP3A4 inhibitor ([1]; PBPK modeling): no DDI
- predicted decrease in AUC ([1]; coadministered with a strong or moderate CYP3A4 inducer, data on file): > 50%
- predicted increase in AUC ([1]; coadministered with a strong or moderate CYP3A4 inhibitor, data on file): > 50%
- reduction of AUC ([1]; coadministration of moderate CYP3A4 inducers): > 50%
- Biopharmaceutics Classification System class [2]: Class II
- permeability [2]: high
- solubility [2]: pH‐dependent
- renal clearance, % of total clearance ([3]; Introduction, no reference given): 1.19%
- predominant clearance pathway in humans ([3]; in vitro and in vivo data, no reference given): liver metabolism
- administered radioactive dose recovered as unchanged pemigatinib in feces ([3]; ref data on file): 1.3%
- known metabolites, share of total radioactivity ([3]; ref data on file): 72%
- accumulation ratio for AUC0-24 [4]: ≈ 1.6
- terminal elimination half-life [4]: ≈ 15 hours
- pharmacokinetics linearity ([4]; dose range of 1 to 20 mg): linear
- renal clearance, % of total clearance [5]: 1%
- exposure geometric mean ratio vs normal renal function ([5]; end-stage renal disease after hemodialysis): 91.3%
- exposure geometric mean ratio vs normal renal function ([5]; end-stage renal disease before hemodialysis): 76.8%
- pemigatinib AUC increase ([5]; patients with severe renal impairment): 59%
- pemigatinib AUC increase ([6]; patients with moderate hepatic impairment): 46%
- pemigatinib AUC increase ([6]; patients with severe hepatic impairment): 74%
- delay of median time to Cmax [7]: 4.02 h
- Hyperphosphatemia, Yes ([8]; N = 318): 215 (67.6) n (%)
- patients who developed hyperphosphatemia after treatment ([8]; patients included in this analysis (N = 318)): ~68%
- CL/F with moderate CYP3A4 inducer higher than pemigatinib alone ([9]; 1 patient): ≈ 100%
- CL/F ([9]; base structural model): 10.7 L/h
- IIV for Vc/F ([9]; base structural model): 44.6 % CV
- IIV for Vp/F ([9]; base structural model): 37.3 % CV
- IIV for ka ([9]; base structural model): 133 % CV
- Q/F ([9]; base structural model): 14.5 L/h
- Vc/F ([9]; base structural model): 134 L
- Vp/F ([9]; base structural model): 87.0 L
- first-order ka ([9]; base structural model): 0.997 h⁻¹
- CL/F of pemigatinib alone ([9]; comparator for the patient on a moderate CYP3A4 inducer): 11.7 L/h
- predicted Cmax steady state (Cmax,ss) ([9]; female patients): 96.53 ng/mL
- Magnitude of Interindividual Variability of CL/F ([9]; final model): 43.4 %CV
- Magnitude of Interindividual Variability of Vc/F ([9]; final model): 35.1 %CV
- Magnitude of Interindividual Variability of ka ([9]; final model): 127 %CV
- contribution of sex to the change of oral clearance ([9]; final model): < 20%
- decrease of typical CL/F by phosphate binder coadministration ([9]; final model): 14.1%
- increase of typical Vc/F by proton pump inhibitor coadministration ([9]; final model): 24.4%
- typical CL/F, males higher compared with females ([9]; final model): 19.0%
- typical ka, males lower compared with females ([9]; final model): 56.5%
- Proton pump inhibitor on Vc/F, Population Mean [9, 12]: –0.244
- Sex (male vs female) on CL, Population Mean [9, 12]: 0.190
- Body weight (median = 73.3 kg) on Vc/F, Population Mean [9, 13]: 0.738
- Body weight on Vp/F, Population Mean [9, 13]: 1.22
- typical apparent volume of distribution of the peripheral compartment (Vp/F) ([9]; final model, 73.3-kg patient): 80.1 L
- typical ka ([9]; final model, female patients): 1.49 h⁻¹
- typical absorption rate constant (ka) ([9]; final model, females): 1.49 L/h
- typical oral clearance (CL/F) ([9]; final model, females): 10.3 L/h
- CL/F, Population Mean [9, 14]: 9.00 L/h
- Q/F, Population Mean [9, 14]: 16.0 L/h
- Vc/F, Population Mean [9, 14]: 161 L
- Vp/F, Population Mean [9, 14]: 80.1 L
- ka, Population Mean [9, 14]: 1.49 h⁻¹
- increase of typical CL/F by coadministration with a weak CYP3A4 inducer ([9]; full multivariate PK model (covariate removed from final model)): 24.2%
- Vd/F ([9]; human, plasma, oral): 122 L
- half-life ([9]; human, plasma, oral): 16 h
- increase in Cmax,ss, female vs male patients ([9]; post hoc estimates): 27%
- Cmax ([9]; read-out: predicted Cmax steady state (Cmax,ss), female patients): 198 nM
- post hoc-estimated CL/F ([9]; the 1 patient with concomitant moderate CYP3A4 inducer): 22.8 L/h
- geometric mean CL/F ([9]; this population PK analysis): 10.9 L/h
- pemigatinib AUC increase ([10]; coadministered with itraconazole (strong CYP3A4 inhibitor)): ≈ 90%
- pemigatinib AUC decrease ([10]; coadministered with rifampin (strong CYP3A4 inducer)): 85%
- effect on the overall exposure of pemigatinib ([11]; coadministration with esomeprazole or ranitidine): modest effect
- AUC decrease ([11]; with esomeprazole (PPI)): 8%
- AUC increase ([11]; with ranitidine (H2-receptor antagonist)): 3%

SMILES: CCN1C(=O)N(c2c(F)c(O)cc(OC)c2F)Cc2cnc3[nH]c(CN4CCOCC4)cc3c21 [M2, O‐desmethyl pemigatinib]
- share of the metabolite burden in urine and feces ([3]; M2 and its secondary metabolites (M7, M8, and M9) together, ref data on file): 76.9%
